High-throughput results deposited in PubChem by several laboratories.
HKDC1 inhibitor = blocks human hexokinase HKDC1 activity. recombinant HKDC1, G6PDH/diaphorase resazurin coupled fluorescence. inhibition, % at 20 µM. 340,000 tested, 0.16% active;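 active = inhibition above about 35% when tested at 20 µM, limit read from the data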
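Material – in-house recombinant HK5 (HKDC1) enzyme · Quantity – HKDC1 at 5 µg/mL · Buffer or medium – pH 8.0 Tris buffer with 10 mM MgCl2 · Reagent – glucose with 1 mM ATP · Dosing – single 20 µM dose · Times – reaction time 90 min, room temperature, protected from light · Technique – resorufin fluorescence at 613 nm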
ATG4B inh = blocks human ATG4B protease cleavage of LC3 substrate. ATG4B cleavage of LC3-PLA2, NBD-HPC fluorescence, 1 h. inhibition, % at 8.33 µM. 340,000 tested, 0.51% active; in the data active = inhibition above about 40%
Target sequence (Q9Y4P1 whole entry, looked up): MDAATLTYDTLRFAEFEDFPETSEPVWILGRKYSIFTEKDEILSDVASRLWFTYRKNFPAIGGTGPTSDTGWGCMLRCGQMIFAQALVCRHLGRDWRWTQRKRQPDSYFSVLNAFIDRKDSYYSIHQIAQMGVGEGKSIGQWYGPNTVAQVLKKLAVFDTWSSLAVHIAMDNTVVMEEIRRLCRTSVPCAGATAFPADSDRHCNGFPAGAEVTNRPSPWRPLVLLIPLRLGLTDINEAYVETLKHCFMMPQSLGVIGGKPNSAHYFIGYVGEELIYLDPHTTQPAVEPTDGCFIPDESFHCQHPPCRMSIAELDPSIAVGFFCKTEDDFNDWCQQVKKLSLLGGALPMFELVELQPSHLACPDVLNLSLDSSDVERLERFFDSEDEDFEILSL
T cell modulator = T cell immune modulators affecting CD8 T cell-vesicle binding. 2C CD8+ T cell-vesicle binding, flow cytometry; active compounds read low. response (vesicle binding), % at 7 µM. 330,000 tested, 0.068% active. AID 2052;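 active = response, share of CD8 T cells binding vesicles, and their 90th percentile fluorescence all below set limits, cut at about 80% in these data, passing the limit was not always enough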;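 note: values below 100% mean blocked vesicle binding to the CD8+ T cells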
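Test system: purified 2C TCR transgenic mouse naive CD8+ T cells. Probe or stimulus: QL9-peptide-loaded Drosophila micro-vesicles bearing Ld, ICAM-1 and B7-1. Incubation: binding step 1.5 h, 37 °C, antibody labelling 20 min, ice. Measured by: flow cytometry of vesicle-bound cells.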
PKA-R2B activ = activators of human PKA-R2B complex; P22694+P31323; activation, % at 11.4 µM; PKA-R2B holoenzyme dissociation, Cy5-IP20 fluorescence polarization; R2B truncated from residue 108, S112A mutant; 0% DMSO only, 100% 113 µM cGMP; 340,000 tested, 0.079% active; AID 504700;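 active = activation above a cutoff set at the mean over all compounds plus 3 SD, cut at about 18% in these data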;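 note: higher means more holoenzyme dissociation and a rise in polarization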
PfGluPho inh = PfG6PD (Plasmodium falciparum) enzyme inhibition | PfGluPho enzyme, NADPH resazurin-diaphorase fluorescence | inhibition, % at 20 µM | AID 504690 | 350,000 tested, 0.78% active;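 active = inhibition reaching at least a set limit at 20 µM in the primary screen, cut at about 59% in these data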
PKA-R1A act = PKA-R1A complex activation; P00514+P68181; PKA-R1A dissociation, Cy5-IP20 fluorescence polarization; scaled: DMSO 0%, 113 µM cGMP 100%; activation, % at 11.4 µM; 340,000 tested, 0.083% active; AID 504707;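 active = percent activation above the mean of all tested compounds plus 3 SD, cut at about 19% in these data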;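 note: higher means more PKAc released from R1A so a rise in polarization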
R1A FP artifact = counter-screen for PKA-R1A activators: fluorescence polarization artifacts | 280 tested, 7% active | shares compounds with PKA-R1A act | Cy5-IP20 peptide alone, fluorescence polarization artifact counterscreen | activation, % at 11.4 µM;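 active = mean activation over triplicate runs exceeds the adjusted cutoff derived for the parent primary screen, cut at about 19% in these data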;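 note: no PKA protein present so any polarization rise reflects compound interference; higher means stronger polarization artifact and likely false positive in parent screen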
PKA-R1A confirm = confirmation of PKA-R1A complex activators. shares compounds with PKA-R1A act. Cy5-IP20 fluorescence polarization, PKA-R1A holoenzyme dissociation. activation, % at 11.4 µM. 280 tested, 9% active;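 active = mean activation over replicate wells exceeds the adjusted hit threshold taken from the earlier primary screen, cut at about 20% in these data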
Target sequence (P00514 whole entry, looked up): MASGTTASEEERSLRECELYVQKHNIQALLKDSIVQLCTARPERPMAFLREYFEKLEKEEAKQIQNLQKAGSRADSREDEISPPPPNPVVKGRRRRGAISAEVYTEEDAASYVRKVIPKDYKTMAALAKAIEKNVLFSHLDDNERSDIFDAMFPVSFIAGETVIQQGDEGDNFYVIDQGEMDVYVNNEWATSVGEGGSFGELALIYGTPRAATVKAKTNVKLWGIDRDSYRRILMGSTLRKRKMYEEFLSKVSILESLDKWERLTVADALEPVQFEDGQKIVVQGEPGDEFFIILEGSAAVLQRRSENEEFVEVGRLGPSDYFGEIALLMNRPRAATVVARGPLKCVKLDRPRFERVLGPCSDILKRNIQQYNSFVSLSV
Of the large screens only hits and unclear results are named; the others gave an inactive call (follow-up assays come after a bar, where shown). Sampled rows, rich in hits. Any-hit rate of the full collection: about 1.6%.

O=C(NCc1ccccc1Cl)c1ccc(S(=O)(=O)Nc2cccc(C(F)(F)F)c2)cc1	PKA-R1A act 22 | R1A FP artifact 26 | PKA-R1A confirm 22
CC(C)CCOc1ccc(C(=O)N2CCCC2C(=O)O)cc1 (stereo not drawn)	PKA-R1A act 20 | R1A FP artifact inactive | PKA-R1A confirm inactive
O=C(c1cccc(C(F)(F)F)c1)N1CCC2(CC1)NCCc1[nH]cnc12	none
CCn1c(COc2ccc(Cl)cc2)nnc1SCc1ccc(C#N)cc1	none
COC(=O)CCCC1=CC2=C(c3ccccc3)C(=O)C(C)(OC(=O)C3CCCC3)C(=O)C2=CN1C1CC1 (stereo not drawn)	none
COc1ccc2nc(NC(=O)c3ccc(NC(=O)C4CCCO4)cc3)sc2c1 (stereo not drawn)	PKA-R1A act 20 | R1A FP artifact inactive | PKA-R1A confirm inactive
O=C(Nc1ccc(F)cc1F)c1ccco1	PKA-R1A act 24 | R1A FP artifact inactive | PKA-R1A confirm inactive
O=C(COc1ccc(S(=O)(=O)N2CCOCC2)cc1Cl)NCc1ccc2c(c1)OCO2	none (no result: HKDC1 inhibitor, ATG4B inh, T cell modulator)
COC(=O)/C(=N/Nc1ccccc1C)N1CCCc2ccccc21	none
CC(Cn1cncn1)C(=O)N1CCN(S(=O)(=O)c2ccccc2)CC1 (stereo not drawn)	none
O=C(CSc1nc2ccccc2c(=O)n1-c1ccc(F)cc1)NCc1ccco1	none
Cc1cc(C(=O)NC2CCCCCCC2)ccc1[N+](=O)[O-]	none
Cc1c(-c2ccccc2)[n+](=O)c(-c2ccc(Cl)cc2)c(C)n1[O-]	PKA-R1A act 19 | R1A FP artifact inactive | PKA-R1A confirm inactive
Fc1ccccc1CNc1ccc(Cl)cc1	none
Cc1ccc(-c2ccc(=O)n(CCC(=O)NCc3ccccn3)n2)cc1	PKA-R1A act 19 | R1A FP artifact inactive | PKA-R1A confirm inactive
CCOC(=O)C1=C(c2ccccc2)NC(SCC(=O)Nc2ccc(C)cc2)=C(C#N)C1c1ccco1 (stereo not drawn)	none (no result: T cell modulator)
Cc1sc(N)nc1-c1ccccc1	PKA-R1A act 21 | R1A FP artifact inactive | PKA-R1A confirm inactive
O=C(Nc1nnc(S(=O)(=O)N2CCN(c3ccc(F)cc3)CC2)s1)c1ccco1	none
C#CCOCCOCCOCCNc1nc(N2CCOCC2)nc(N2CCN(C(=O)CCCCCCCCCCNC(=O)[C@H](CO)n3cc(CCCCCN)nn3)CC2)n1	none
Cc1cc(NC(=O)c2ccc(Br)o2)ccc1NC(=O)c1ccco1	PKA-R1A act 19 | R1A FP artifact inactive | PKA-R1A confirm inactive
CCOC(=O)COc1ccc2c(c1)C(=O)CC(C)(C)O2	PKA-R1A act 19 | R1A FP artifact inactive | PKA-R1A confirm inactive
O=[N+]([O-])c1ccccc1S(=O)(=O)N1CCN(S(=O)(=O)c2ccc3c(c2)OCCO3)CC1	none
CCCCn1c(N)c(N(Cc2ccccc2OC)C(=O)C(C)C)c(=O)[nH]c1=O	none
O=C(N/N=C1\CC2CC=CC12)c1ccc(Br)cc1 (stereo not drawn)	none
Cc1ccc(CC(=O)NCCc2ccc(S(N)(=O)=O)cc2)cc1	PKA-R1A act 19 | R1A FP artifact inactive | PKA-R1A confirm inactive
CC(=O)c1ccc(-c2ccc(-c3cc(=O)oc4c(C(C)C)ccc(C)c34)cc2)cc1	none (no result: T cell modulator)
COc1ccc(S(=O)(=O)N2CCCCC2)cc1NC(=O)C1COc2ccccc2O1 (stereo not drawn)	none
N#CCCN(C(=O)COC(=O)CCN=C1NS(=O)(=O)c2ccccc21)c1ccc(F)cc1	none
O=C(CC1CC2CCC1C2)NC1CCCCCCC1 (stereo not drawn)	none
O=C1C(=Cc2ccccn2)CCc2ccccc21	none (no result: HKDC1 inhibitor, ATG4B inh, T cell modulator)
COCCCn1c(SCC(=O)NC2CCCC2)nnc1-c1ccco1	PKA-R1A act 26 | R1A FP artifact inactive | PKA-R1A confirm inactive
O=C(NCc1ccco1)c1cccc2c1C(=O)c1ccc(N3CCC(N4CCCCC4)CC3)cc1S2(=O)=O	PKA-R1A act 20 (no result: HKDC1 inhibitor, ATG4B inh, T cell modulator) | R1A FP artifact inactive | PKA-R1A confirm inactive
O=C(COC(=O)C1COc2ccccc2O1)NC(=O)NC1CCCC1 (stereo not drawn)	PKA-R1A act 20 | R1A FP artifact inactive | PKA-R1A confirm inactive
COc1ccc(NS(=O)(=O)c2cc(NC(=O)COc3ccc(OC)cc3)ccc2N2CCOCC2)cc1	none
Nc1nnc(SCc2nc3scc(-c4ccccc4)c3c(=O)[nH]2)s1	none
COCCN(CCOc1cc(C)cc(C)c1)Cc1ccc(Cl)cc1	PKA-R1A act 20 | R1A FP artifact inactive | PKA-R1A confirm inactive
O=C(COC(=O)c1ccccc1SCC(=O)N1CCCC1)NCc1ccc(F)cc1	none (no result: HKDC1 inhibitor, ATG4B inh, T cell modulator)
CC(C)[C@H](NC(N)=O)C(=O)Nc1cccc(S(=O)(=O)N2CCOCC2)c1	PKA-R1A act 20 | R1A FP artifact inactive | PKA-R1A confirm inactive
COc1ccc(CNC(=O)CNC(=O)c2c(C)nn(C)c2Cl)cc1	PKA-R1A act 19 | R1A FP artifact inactive | PKA-R1A confirm inactive
Cc1ccc2cc3c(N)c(C(=O)N4CCOCC4)sc3nc2c1	PKA-R1A act 19 | R1A FP artifact inactive | PKA-R1A confirm inactive
O=C(O)C1CCC(N2C(=O)c3cccc([N+](=O)[O-])c3C2=O)CC1 (stereo not drawn)	PKA-R1A act 19 | R1A FP artifact inactive | PKA-R1A confirm inactive
O=C(Nc1nnc(C2CCCCC2)s1)c1ccc(Br)s1	none
O=C(OCc1ccccc1)N1C=CC2CC1c1c(Cl)cccc12 (stereo not drawn)	none (no result: T cell modulator)
O=C(CSC(=S)N1CCCCC1)c1ccccc1	PKA-R1A act 20 | R1A FP artifact inactive | PKA-R1A confirm inactive
COc1cc(NC(=O)c2cc(-c3ccco3)on2)cc(OC)c1OC	PKA-R1A act 19 | R1A FP artifact inactive | PKA-R1A confirm inactive
COc1ccc(C(=O)NCC2(c3ccc(OC)c(OC)c3)CCCC2)cc1OC	none (no result: HKDC1 inhibitor, ATG4B inh, T cell modulator)
O=S(=O)(Nc1ncccn1)c1ccc(F)cc1	none
Fc1ccccc1N1CCN(C2CCN(Cc3c[nH]c4ccccc34)CC2)CC1	PKA-R1A act 19 | R1A FP artifact inactive | PKA-R1A confirm inactive
CC1=NN(c2ccccc2)C(c2ccco2)C1 (stereo not drawn)	PKA-R1A act 20 (no result: T cell modulator) | R1A FP artifact inactive | PKA-R1A confirm inactive
Cc1c(C(=O)NC2CCCc3ccccc32)cccc1[N+](=O)[O-] (stereo not drawn)	PKA-R1A act 23 | R1A FP artifact inactive | PKA-R1A confirm inactive
COc1ccc(-c2csc(N(Cc3ccco3)C(=O)c3cccs3)n2)cc1	none
Cc1ccc(S(=O)(=O)NCC(=O)OCC(=O)NCc2ccco2)cc1	none
CC(C)[C@H](NS(=O)(=O)c1ccc2c(c1)OCCO2)C(=O)OCC(=O)Nc1ccccc1	PKA-R1A act 19 | R1A FP artifact inactive | PKA-R1A confirm inactive
